Assay results reported in ChEMBL document CHEMBL1143122, “Novel analogs of D-e-MAPP and B13. Part 1: synthesis and evaluation as potential anticancer agents” (Bioorg Med Chem, 2008).

Experiments:
SK-MEL-28 = assay: Antiproliferative activity against human SKMEL28 cells after 48 hrs; assay type: functional; settings: SK-MEL-28, 48 h
Procedure, shortened: (§1)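 NCI 60-cell screen. Cells were grown in RPMI 1640 with 5% FBS and 2 mM L-glutamine, then plated at 5,000–40,000 cells/well according to doubling time and preincubated for 24 h at 37 °C in 5% CO2. Compounds were dissolved in DMSO at 400× the top final concentration and tested at five 10-fold dilutions from 10−4 to 10−8 M for 48 h. Growth was read spectrophotometrically; GI50 is 50% net protein reduction.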

ACHN = assay: Antiproliferative activity against human ACHN cells after 48 hrs; assay type: functional; procedure, shortened: as §1
HOP-62 = assay: Antiproliferative activity against human HOP62 cells after 48 hrs; assay type: functional; settings: HOP-62, 48 h; procedure, shortened: as §1
[1] = Antiproliferative activity against human […] cells after 48 hrs; assay type: functional; procedure, shortened: as §1
K562 = assay: Antiproliferative activity against human K562 cells after 48 hrs; assay type: functional; settings: K562, 48 h; procedure, shortened: as §1
M14 = assay: Antiproliferative activity against human M14 cells after 48 hrs; assay type: functional; settings: M14, 48 h; procedure, shortened: as §1
LOX IMVI = assay: Antiproliferative activity against human LOXIMVI cells after 48 hrs; assay type: functional; procedure, shortened: as §1
MCF7 = assay: Antiproliferative activity against human MCF7 cells after 48 hrs; assay type: functional, cell-based; settings: MCF7, 48 h
UO-31 = assay: Antiproliferative activity against human UO31 cells after 48 hrs; assay type: functional; settings: UO-31, 48 h
Procedure, shortened: (§2)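 NCI 60-cell-line screen. Lines grown in RPMI 1640 with 5% fetal bovine serum and 2 mM L-glutamine, plated at 5,000–40,000 cells/well according to doubling time, left 24 h at 37 °C in 5% CO2. Drug stocks in DMSO at 400-fold the top final concentration. Five 10-fold dilutions, 10−4 to 10−8 M, incubated 48 h. Growth read spectrophotometrically as net protein; GI50 taken as 50% reduction.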

CCRF-CEM = assay: Antiproliferative activity against human CCRF-CEM cells after 48 hrs; assay type: functional; procedure, shortened: as §1
KM12 = assay: Antiproliferative activity against human KM12 cells after 48 hrs; assay type: functional; settings: Homo sapiens, KM12, 48 h; procedure, shortened: as §1
SNB-19 = assay: Antiproliferative activity against human SNB19 cells after 48 hrs; assay type: functional; settings: SNB-19, 48 h; procedure, shortened: as §1
Hs-578T = assay: Antiproliferative activity against human HS578T cells after 48 hrs; assay type: functional; procedure, shortened: as §1
MDA-MB-435 = assay: Antiproliferative activity against human MDA-MB-435 cells after 48 hrs; assay type: functional; settings: Homo sapiens, MDA-MB-435, 48 h; procedure, shortened: as §1
SW-620 = assay: Antiproliferative activity against human SW620 cells after 48 hrs; assay type: functional; settings: SW-620, 48 h; procedure, shortened: as §2
DU-145 = assay: Antiproliferative activity against human DU145 cells after 48 hrs; assay type: functional; settings: DU-145, 48 h; procedure, shortened: as §1
UACC-257 = assay: Antiproliferative activity against human UACC257 cells after 48 hrs; assay type: functional; settings: UACC-257, 48 h; procedure, shortened: as §2
HCC 2998 = assay: Antiproliferative activity against human HCC2998 cells after 48 hrs; assay type: functional; settings: HCC 2998, 48 h; procedure, shortened: as §1
IGROV-1 = assay: Antiproliferative activity against human IGROV1 cells after 48 hrs; assay type: functional; settings: IGROV-1, 48 h; procedure, shortened: as §1
SF-268 = assay: Antiproliferative activity against human SF268 cells after 48 hrs; assay type: functional; settings: SF-268, 48 h; procedure, shortened: as §1
OVCAR-3 = assay: Antiproliferative activity against human OVCAR-3 cells after 48 hrs; assay type: functional; settings: OVCAR-3, 48 h; procedure, shortened: as §1
SNB-75 = assay: Antiproliferative activity against human SNB75 cells after 48 hrs; assay type: functional; settings: SNB-75, 48 h; procedure, shortened: as §1
SK-OV-3 = assay: Antiproliferative activity against human SKOV3 cells after 48 hrs; assay type: functional; settings: SK-OV-3, 48 h; procedure, shortened: as §1
SK-MEL-5 = assay: Antiproliferative activity against human SKMEL5 cells after 48 hrs; assay type: functional; settings: SK-MEL-5, 48 h, read-out: Log LC50 (the source's name) (converted); procedure, shortened: as §1
NCI-H522 = assay: Antiproliferative activity against human NCI-H522 cells after 48 hrs; assay type: functional; settings: NCI-H522, 48 h; procedure, shortened: as §1
PC-3 = assay: Antiproliferative activity against human PC3 cells after 48 hrs; assay type: functional; settings: PC-3, 48 h; procedure, shortened: as §1
T47D = assay: Antiproliferative activity against human T47D cells after 48 hrs; assay type: functional; procedure, shortened: as §2
U-251 = assay: Antiproliferative activity against human U251 cells after 48 hrs; assay type: functional; settings: U-251, 48 h; procedure, shortened: as §2
HOP-92 = assay: Antiproliferative activity against human HOP92 cells after 48 hrs; assay type: functional; settings: HOP-92, 48 h; procedure, shortened: as §1
A549 = assay: Antiproliferative activity against human A549 cells after 48 hrs; assay type: functional; settings: A549, 48 h; procedure, shortened: as §1
SF-539 = assay: Antiproliferative activity against human SF539 cells after 48 hrs; assay type: functional; settings: SF-539, 48 h; procedure, shortened: as §1
OVCAR-4 = assay: Antiproliferative activity against human OVCAR4 cells after 48 hrs; assay type: functional; settings: OVCAR-4, 48 h; procedure, shortened: as §1
HT-29 = assay: Antiproliferative activity against human HT29 cells after 48 hrs; assay type: functional; settings: HT-29, 48 h; procedure, shortened: as §1
[2] = read-out: Log LC50 (the source's name) (converted)

With `CCCCCCCCCCCCCCN[C@H](C)[C@@H](O)c1ccccc1.Cl` the GI50 (SK-MEL-28) was 1.86 µM, the LC50 (SK-MEL-28) was 5.75 µM and the TGI (SK-MEL-28; read-out: Log TGI (converted)) was 3.24 µM. It also gave a GI50 (ACHN) of 1.86 µM, a CC50 (ACHN; [2]) of 5.89 µM and a TGI (ACHN; read-out: Log TGI (converted)) of 3.31 µM. The GI50 (HOP-62) was 1.86 µM, the CC50 (HOP-62; [2]) was 5.89 µM and the TGI (HOP-62; read-out: Log TGI (converted)) was 3.31 µM. It also gave a GI50 [1] of 1.62 µM, an LC50 [1] of 6.03 µM and a TGI ([1]; read-out: Log TGI (converted)) of 3.09 µM. It also gave a GI50 (K562) of 1.41 µM, an LC50 (K562) of 5.62 µM and a TGI (K562; read-out: Log TGI (converted)) of 2.82 µM. For the same compound, the GI50 (M14) was 1.86 µM, the LC50 (M14) was 6.17 µM and the TGI (M14; read-out: Log TGI (converted)) was 3.39 µM. It also gave a GI50 (LOX IMVI) of 1.82 µM, an LC50 (LOX IMVI) of 5.89 µM and a TGI (LOX IMVI; read-out: Log TGI (converted)) of 3.31 µM. For the same compound, the IC50 (MCF7) was 3.5 µM, the GI50 (UO-31) was 1.74 µM and the LC50 (UO-31) was 5.89 µM. The TGI (UO-31; read-out: Log TGI (converted)) was 3.24 µM, the GI50 (CCRF-CEM) was 1.45 µM and the CC50 (CCRF-CEM; [2]) was 7.59 µM. For the same compound, the TGI (CCRF-CEM; read-out: Log TGI (converted)) was 3.31 µM, the GI50 (KM12) was 1.82 µM and the CC50 (KM12; [2]) was 5.62 µM. For the same compound, the TGI (KM12; read-out: Log TGI (converted)) was 3.16 µM, the GI50 (SNB-19) was 1.74 µM and the TGI (SNB-19; read-out: Log TGI (converted)) was 3.09 µM. For the same compound, the GI50 (Hs-578T) was 2.51 µM, the LC50 (Hs-578T) was 46.8 µM and the TGI (Hs-578T; read-out: Log TGI (converted)) was 5.5 µM. The GI50 (MDA-MB-435) was 1.78 µM, the LC50 (MDA-MB-435) was 5.62 µM and the TGI (MDA-MB-435; read-out: Log TGI (converted)) was 3.16 µM. The GI50 (SW-620) was 2.14 µM, the LC50 (concentration killing 50% of cells) (SW-620) was 7.94 µM and the TGI (SW-620; read-out: Log TGI (converted)) was 4.17 µM. For the same compound, the GI50 (DU-145) was 1.48 µM, the CC50 (DU-145; [2]) was 5.25 µM and the TGI (DU-145; read-out: Log TGI (converted)) was 2.82 µM. It also gave a GI50 (UACC-257) of 1.66 µM, a CC50 (UACC-257; [2]) of 6.46 µM and a TGI (UACC-257; read-out: Log TGI (converted)) of 3.31 µM. For the same compound, the GI50 (HCC 2998) was 1.86 µM, the CC50 (HCC 2998; [2]) was 6.46 µM and the TGI (HCC 2998; read-out: Log TGI (converted)) was 3.47 µM. For the same compound, the GI50 (IGROV-1) was 1.62 µM, the LC50 (IGROV-1) was 5.75 µM and the TGI (IGROV-1; read-out: Log TGI (converted)) was 3.09 µM. For the same compound, the GI50 (SF-268) was 1.78 µM, the LC50 (SF-268) was 6.76 µM and the TGI (SF-268; read-out: Log TGI (converted)) was 3.47 µM. It also gave a GI50 (OVCAR-3) of 1.74 µM, an LC50 (OVCAR-3) of 6.03 µM and a TGI (OVCAR-3; read-out: Log TGI (converted)) of 3.24 µM. For the same compound, the GI50 (SNB-75) was 2.09 µM, the CC50 (SNB-75; [2]) was 7.08 µM and the TGI (SNB-75; read-out: Log TGI (converted)) was 3.89 µM. It also gave a GI50 (SK-OV-3) of 2.34 µM, a CC50 (SK-OV-3; [2]) of 9.77 µM and a TGI (SK-OV-3; read-out: Log TGI (converted)) of 4.79 µM. The CC50 (SK-MEL-5) was 100 µM, the GI50 (NCI-H522) was 1.91 µM and the CC50 (NCI-H522; [2]) was 6.61 µM. For the same compound, the TGI (NCI-H522; read-out: Log TGI (converted)) was 3.55 µM, the GI50 (PC-3) was 1.86 µM and the LC50 (PC-3) was 5.89 µM. For the same compound, the TGI (PC-3; read-out: Log TGI (converted)) was 3.31 µM, the GI50 (T47D) was 2.29 µM and the CC50 (T47D; [2]) was 7.76 µM. For the same compound, the TGI (T47D; read-out: Log TGI (converted)) was 4.17 µM, the GI50 (U-251) was 1.86 µM and the CC50 (U-251; [2]) was 5.89 µM. The TGI (U-251; read-out: Log TGI (converted)) was 3.31 µM, the GI50 (HOP-92) was 1.55 µM and the LC50 (HOP-92) was 5.89 µM. It also gave a TGI (HOP-92; read-out: Log TGI (converted)) of 3.02 µM, a GI50 (A549) of 1.74 µM and a CC50 (A549; [2]) of 6.31 µM. The TGI (A549; read-out: Log TGI (converted)) was 3.31 µM, the GI50 (SF-539) was 1.35 µM and the LC50 (SF-539) was 5.5 µM. It also gave a TGI (SF-539; read-out: Log TGI (converted)) of 2.69 µM, a GI50 (OVCAR-4) of 2.14 µM and an LC50 (OVCAR-4) of 6.76 µM. It also gave a TGI (OVCAR-4; read-out: Log TGI (converted)) of 3.8 µM, a GI50 (HT-29) of 1.78 µM and an LC50 (HT-29) of 5.75 µM. It also gave a TGI (HT-29; read-out: Log TGI (converted)) of 3.24 µM.
